Test [1] deals with Mus musculus. The experiment in a line: Antiinflammatory activity in MOG (35 to 55 residues)/pertussis toxin-induced experimental autoimmune encephalomyelitis C57BL/6J mouse model assessed as improvement in late stage disease severity at 10 mg/kg, ip dosed once daily for 20 days starting from day 10 to 16 post immunization and measured at day 10 to 19 post treatment. Format: functional, organism-based. As to conditions: time 10-19 day. A digest of the protocol: (§1)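 Active EAE in mice: 200 µg MOG35-55 in CFA (4 mg/ml M. tuberculosis) s.c. at hips and tail root, plus pertussis toxin 300 ng i.p. after immunization and 48 h later. Daily i.p. dosing (DMSO vehicle) for 20 days from each mouse's onset (day 10–16); onset = day 1. Daily clinical score; multiple t-tests with Holm-Sidak.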

In test [2] the target is Cannabinoid receptor 1 (Rattus norvegicus) (UniProt P20272). The experiment in a line: Agonist activity at CB1R in Sprague-Dawley rat hippocampal synaptosomes assessed as inhibition of 4-AP evoked glutamate release at 1 uM preincubated for 8 mins followed by 4-AP addition by HPLC analysis. Format: subcellular. As to conditions: Hippocampus. A digest of the protocol:
(§2)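 Rat (male Sprague Dawley, 200-250 g) hippocampal synaptosomes from Percoll gradient, superfused at 37 °C (0.5 ml/min); 4-AP 600 μM for 2 min. Compounds and antagonists (SR141716A, SR144528, 1 μM) added 8 min before 4-AP and kept during it; basal effects tested by 2-min exposure alone. Endogenous glutamate by HPLC as pmol/mg protein; overflow = stimulated minus basal in control chambers; n = 3–9, triplicate.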

For test [3] the target is unchanged. The experiment in a line: Agonist activity at CB1R in Sprague-Dawley rat hippocampal synaptosomes assessed as inhibition of 4-AP evoked glutamate release at 10 uM preincubated for 8 mins followed by 4-AP addition in presence of 1 to 3 uM CB1R antagonist, SR141716A by HPLC analysis. The format is subcellular. As to conditions: Hippocampus. The method, boiled down:
as §2

For test [4], the target named is Cannabinoid receptor 2 (Mus musculus) (UniProt P47936). The experiment in a line: Agonist activity at CB2R in LPS induced mouse BV2 cells assessed as increase in IL-10 secretion at 10 uM preincubated for 30 mins followed by LPS stimulation for 4 hrs by ELISA. As to conditions: BV-2, filed as agonist, time 270.0 min. Format: cell-based. A digest of the protocol: (§3)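 BV-2 murine microglia grown in high-glucose DMEM with 10% FBS. Treatments in FBS-free medium: test agonist 10 μM for 30 min, then LPS 5 μg/ml for 4 h; SR144528 10 μM given 15 min before agonist. DMSO ≤0.1% final. Medium spun 10 min at 1000×g; IL-1β, IL-6, IL-10 quantified by ELISA; three independent experiments in duplicate.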
Cannabinoid receptor 2 (Mus musculus), sequence (P47936 whole entry): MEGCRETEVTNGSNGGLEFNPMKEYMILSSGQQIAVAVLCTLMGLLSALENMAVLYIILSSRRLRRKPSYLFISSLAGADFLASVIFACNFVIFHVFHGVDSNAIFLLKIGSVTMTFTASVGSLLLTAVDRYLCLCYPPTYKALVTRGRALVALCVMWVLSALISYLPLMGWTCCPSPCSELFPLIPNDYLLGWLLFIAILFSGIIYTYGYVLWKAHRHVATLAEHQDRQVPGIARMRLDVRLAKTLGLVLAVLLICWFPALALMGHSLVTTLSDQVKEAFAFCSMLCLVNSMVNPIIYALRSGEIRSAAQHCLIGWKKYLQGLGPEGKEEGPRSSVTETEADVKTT
(An ELISA detects its analyte on a solid surface through an enzyme-linked reagent.)

In test [5] the test system is Mus musculus. Description: Antiinflammatory activity in MOG (35 to 55 residues)/pertussis toxin-induced experimental autoimmune encephalomyelitis C57BL/6J mouse model assessed as reduction in clinical scores at 10 mg/kg, ip dosed once daily for 20 days starting from day 10 to 16 post immunization and measured from 10 to 19 days post treatment. The format is functional. As to conditions: time 10-19 day. The method, boiled down:
as §1

The subject of test [6] is Mus musculus. The experiment in a line: Antiinflammatory activity in MOG (35 to 55 residues)/pertussis toxin-induced experimental autoimmune encephalomyelitis C57BL/6J mouse model assessed as improvement in early stage disease severity at 10 mg/kg, ip dosed once daily for 20 days starting from day 10 to 16 post immunization and measured at day 2 to 4 post treatment. The format is functional, organism-based. As to conditions: time 2-4 day. The method, boiled down: as §1

In another test the target is Cannabinoid receptor 1 (Homo sapiens, UniProt P21554). Description: Agonist activity at human CB1R expressed in CHO cell membranes after 90 mins by [35S]GTPgammaS assay. The format is functional, Membrane. The method, boiled down:
(§4)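 In-house CHO membranes expressing hCB1 or hCB2 (10 µg) in 50 mM Tris-HCl, 3 mM MgCl2, 0.2 mM EDTA, 100 mM NaCl, 0.5% fatty-acid-free BSA, pH 7.4, with 10 μM GDP and 0.1 nM [35S]GTPγS. Incubated 90 min at 30 °C; antagonist pre-incubated 30 min. Nonspecific binding with 10 μM GTPγS; bound label by filtration and counting; ≥3 experiments in triplicate.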
In general terms: Binding of GTPγS marks nucleotide exchange on a G protein.

The target of test [7] is Cannabinoid receptor 2 (Mus musculus) (UniProt P47936). The experiment in a line: Agonist activity at CB2R in LPS induced mouse BV2 cells assessed as reduction in IL-1beta secretion at 10 uM preincubated with CB2R antagonist, SR144528 for 15 mins followed by compound additon for 30 mins after LPS stimulation for 4 hrs by ELISA. Format: cell-based. To be noted: BV-2, time 270.0 min. A digest of the protocol:
as §3

Test [8] has as its target T1, Cannabinoid receptor 2 (Homo sapiens, UniProt P34972). Description: Competitive antagonist activity at human CB2R expressed in CHO cell membranes assessed as rightward shift of N-cycloheptyl-1,2-dihydro-5-bromo-1-(4-fluoro benzyl)-6-methyl-2-oxo-pyridine-3-carboxamide-induced GTPgammaS binding by measuring fold change in N-cycloheptyl-1,2-dihydro-5-bromo-1-(4-fluoro benzyl)-6-methyl-2-oxo-pyridine-3-carboxamide EC50 at 1000 nM preincubated with compound for 30 mins followed by GTPgammaS addition and measured after 90 mins by [35S]GTPgammaS assay. Format: functional. To be noted: Membrane, time 120.0 min. A digest of the protocol: (§5)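 hCB2 CHO membranes in GTPγS buffer (10 μM GDP, 0.1 nM [35S]GTPγS, pH 7.4) pre-incubated 30 min with antagonist at 300 nM or 1 µM, then agonist or inverse agonist concentration series, 90 min at 30 °C. EC50 and Emax reported with 95% CI; Schild analysis; controls CP55,940 100 nM and AM630 1 μM; ≥3 experiments in triplicate.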

The target of test [9] is T1, Cannabinoid receptor 2. The experiment in a line: Competitive antagonist activity at human CB2R expressed in CHO cell membranes assessed as N-cycloheptyl-1,2-dihydro-5-bromo-1-(4-fluoro benzyl)-6-methyl-2-oxo-pyridine-3-carboxamide Emax at 300 nM preincubated with compound for 30 mins followed by GTPgammaS addition and measured after 90 mins by [35S]GTPgammaS assay (reference value: 210%). To be noted: Membrane, filed as antagonist, time 120.0 min. The format is functional. A digest of the protocol: as §5

Test [10] has as its target T1, Cannabinoid receptor 2. Description: Non-competitive antagonist activity at human CB2R expressed in CHO cell membranes assessed as N-cycloheptyl-1,2-dihydro-1-(4-fluorobenzyl)-6-methyl-2-oxo-5-phenyl-pyridine-3-carboxamide Emax at 1000 nM preincubated with compound for 30 mins followed by GTPgammaS addition and measured after 90 mins by [35S]GTPgammaS assay (reference value: -49.9%). To be noted: Membrane, filed as antagonist, time 120.0 min. The format is functional. A digest of the protocol: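 hCB2 membranes from stably transfected CHO cells (10 µg) pre-incubated 30 min with antagonist, then an inverse-agonist concentration series added. Buffer: 50 mM Tris-HCl, 3 mM MgCl2, 0.2 mM EDTA, 100 mM NaCl, 0.5% fatty-acid-free BSA, pH 7.4, with 10 µM GDP and 0.1 nM [35S]GTPγS. Incubated 90 min at 30 °C, then filtered. Non-specific binding measured with 10 µM GTPγS. Emax given with 95% CI; at least 3 experiments, each in triplicate.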

Test [11] has as its target T1, Cannabinoid receptor 2. Description: Competitive antagonist activity at human CB2R expressed in CHO cell membranes assessed as rightward shift of N-cycloheptyl-1,2-dihydro-5-bromo-1-(4-fluoro benzyl)-6-methyl-2-oxo-pyridine-3-carboxamide-induced GTPgammaS binding by measuring fold change in N-cycloheptyl-1,2-dihydro-5-bromo-1-(4-fluoro benzyl)-6-methyl-2-oxo-pyridine-3-carboxamide EC50 at 100 nM preincubated with compound for 30 mins followed by GTPgammaS addition and measured after 90 mins by [35S]GTPgammaS assay. The format is functional. To be noted: Membrane, time 120.0 min.

The target of test [12] is T1, Cannabinoid receptor 2. Description: Antagonist activity at human CB2R expressed in CHO cell membranes preincubated for 30 mins followed by GTPgammaS addition and measured after 90 mins by [35S]GTPgammaS assay. The format is functional, Membrane. The method, boiled down: as §4

These results are taken from ChEMBL document CHEMBL4706601, “The endocannabinoid system dual-target ligand N-cycloheptyl-1,2-dihydro-5-bromo-1-(4-fluorobenzyl)-6-methyl-2-oxo-pyridine-3-carboxamide improves disease severity in a mouse model of multiple sclerosis” (Eur J Med Chem, 2020).

pEC50: −log10 of the molar value. Calls of active or inactive are those of the source. The calls are words filed in the database; no cut-off is given here.

T1 sequence (P34972 whole entry): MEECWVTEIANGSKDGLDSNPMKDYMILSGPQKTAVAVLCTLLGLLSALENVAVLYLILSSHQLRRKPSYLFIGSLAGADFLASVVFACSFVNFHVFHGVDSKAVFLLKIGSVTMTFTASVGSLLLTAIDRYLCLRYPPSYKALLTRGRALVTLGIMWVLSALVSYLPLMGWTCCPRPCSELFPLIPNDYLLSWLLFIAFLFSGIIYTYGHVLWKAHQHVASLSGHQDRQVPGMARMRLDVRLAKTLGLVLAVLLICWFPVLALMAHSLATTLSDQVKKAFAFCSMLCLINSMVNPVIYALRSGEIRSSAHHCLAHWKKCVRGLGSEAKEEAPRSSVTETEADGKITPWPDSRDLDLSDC
Cannabinoid receptor 1 (Rattus norvegicus), sequence (P20272 whole entry, the tested form may be a part): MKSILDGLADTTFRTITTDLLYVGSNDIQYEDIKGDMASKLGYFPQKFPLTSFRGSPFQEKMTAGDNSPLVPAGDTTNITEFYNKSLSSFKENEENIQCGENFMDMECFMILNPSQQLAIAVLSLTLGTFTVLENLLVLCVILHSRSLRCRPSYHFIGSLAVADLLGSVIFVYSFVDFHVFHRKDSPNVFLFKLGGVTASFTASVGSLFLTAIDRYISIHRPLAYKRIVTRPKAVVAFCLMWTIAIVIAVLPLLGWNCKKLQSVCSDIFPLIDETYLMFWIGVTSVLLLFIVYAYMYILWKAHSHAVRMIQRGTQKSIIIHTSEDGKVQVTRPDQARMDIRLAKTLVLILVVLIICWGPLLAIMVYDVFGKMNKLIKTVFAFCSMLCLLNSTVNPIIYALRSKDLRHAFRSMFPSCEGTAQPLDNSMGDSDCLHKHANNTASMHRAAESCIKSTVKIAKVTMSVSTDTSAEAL
Cannabinoid receptor 1, sequence (P21554 whole entry): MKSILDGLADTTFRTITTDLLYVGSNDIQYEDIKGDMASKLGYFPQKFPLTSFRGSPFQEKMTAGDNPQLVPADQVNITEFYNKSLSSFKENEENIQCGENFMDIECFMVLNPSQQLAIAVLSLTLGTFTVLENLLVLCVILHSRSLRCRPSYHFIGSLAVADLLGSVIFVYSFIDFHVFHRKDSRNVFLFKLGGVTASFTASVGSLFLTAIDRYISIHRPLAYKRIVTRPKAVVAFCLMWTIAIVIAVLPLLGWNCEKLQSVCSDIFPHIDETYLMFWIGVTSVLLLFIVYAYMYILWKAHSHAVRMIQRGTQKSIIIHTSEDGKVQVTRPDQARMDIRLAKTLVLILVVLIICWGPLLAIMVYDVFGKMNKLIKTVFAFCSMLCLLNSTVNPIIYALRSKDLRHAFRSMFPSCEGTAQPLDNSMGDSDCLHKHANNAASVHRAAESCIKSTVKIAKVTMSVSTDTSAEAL

In the case of `Cc1c(Br)cc(C(=O)NC2CCCCCC2)c(=O)n1Cc1ccc(F)cc1`, the result in the test with Mus musculus [1] and in the test on Mus musculus [6] was Active. Further, the outcome in [2], in test [3] and in test [7] was inactive. Besides, the Activity in test [4] is 484%. Moreover, the inhibition in vivo (in general, the percentage by which the read-out fell short of the control) at 10 mg/kg with Mus musculus [5] stood at 50%. Moreover, the negative-log EC50 (pEC50) – broadly, −log10 of the EC50, conventionally taken in molar units – on Cannabinoid receptor 1 was 7.25.
`COc1ccc(-c2cc(C(=O)NC3CCCCCC3)c(=O)n(Cc3ccc(F)cc3)c2C)cc1`: the fold change (FC) is 70 at Cannabinoid receptor 2 [8] and 8 on Cannabinoid receptor 2 [11]. In addition, the Emax (in general, the maximal effect, on the per cent scale that the assay sets) at Cannabinoid receptor 2 [9] is 209%; at Cannabinoid receptor 2 [10] it was -24.9%. At Cannabinoid receptor 2 [12], this compound gave a negative logarithm of the EC50 (pEC50) of 6.77.
